According to ChEMBL document CHEMBL3585325, “Discovery of (1R,2S)-2-{[(2,4-Dimethylpyrimidin-5-yl)oxy]methyl}-2-(3-fluorophenyl)-N-(5-fluoropyridin-2-yl)cyclopropanecarboxamide (E2006): A Potent and Efficacious Oral Orexin Receptor Antagonist” (J Med Chem, 2015):

Assays:
[1] = Plasma clearance in C57BL/6NCrlCrlj mouse at 1 mg/kg, iv by LC-MS/MS analysis; assay type: ADME, organism-based
Method in brief: (§1)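 Male C57BL/6NCrlCrlj mice dosed intravenously at 1 mg/kg in 10% DMSO in water. Blood was taken from the tail vein at set time points and spun to plasma. Concentrations were measured by LC-MS/MS (MRM, positive mode) against a 1/x²-weighted standard curve with internal standard. Parameters came from noncompartmental analysis.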

Mus musculus [2] = test: Sleep promoting activity in C57BL/6NCrlCrlj mouse assessed as increase in non-REM sleep at 10 mg/kg, po administered immediately prior to beginning of dark cycle measured during first 3 hrs after drug administration by electroencephalogram/electromyogram analysis (reference value: 62.6 min); assay type: functional
Method in brief: (§2)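 Male C57BL/6NCrlCrlj mice implanted with EEG/EMG electrodes were dosed orally in 10% Cremophor EL, 5% DMSO in saline just before lights-off (ZT12) and recorded from ZT12 to ZT20. Group sizes were n=6 dosed and n=7 vehicle. Stages were scored by software with blinded visual confirmation; cumulative first-3-h times are mean with SEM. Dunnett's test was run after one-way ANOVA.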

[3] = AUC (0 to infinity) in C57BL/6NCrlCrlj mouse at 1 mg/kg, iv by LC-MS/MS analysis; assay type: ADME, organism-based; set-up: dose 1 mg/kg, time infinity, route intravenous; settings: in vivo; method in brief: as §1
[4] = Oral bioavailability in C57BL/6NCrlCrlj mouse at 30 mg/kg by LC-MS/MS analysis; assay type: ADME, organism-based; settings: in vivo
[5] = Tmax in C57BL/6NCrlCrlj mouse at 10 mg/kg, po by LC-MS/MS analysis; assay type: ADME, organism-based; settings: in vivo
Method in brief: (§3)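 Male C57BL/6NCrlCrlj mice dosed orally at 10 mg/kg in 10% Cremophor EL, 5% DMSO in saline. Tail-vein blood was taken at set time points and spun to plasma. Quantified by LC-MS/MS (MRM, positive mode) with internal standard and a 1/x²-weighted calibration. Parameters came from noncompartmental analysis.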

CYP3A = CYP3A (Homo sapiens, UniProt P08684+P20815+P24462+Q9HB55); test: Time dependent inhibition of CYP3A in human liver microsomes assessed as enzyme activity using midazolam as substrate at 10 uM incubated for 30 mins prior to substrate addition for 10 mins by LC-MS/MS analysis; assay type: ADME; set-up: scale not given: the % may be the effect or the level left; settings: probe midazolam, read-out: Activity
Method in brief: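 Test compound at 10 μM preincubated 30 min at 37 °C with human liver microsomes (0.2 mg/mL), with or without an NADPH-generating system. Mixture then diluted 10-fold into a marker-substrate cocktail plus NADPH system and incubated 10 min at 37 °C. Midazolam served as the CYP3A probe. Metabolites measured by LC−MS/MS. Result is the residual activity with NADPH relative to without, as % of control.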

[6] = Half life in C57BL/6NCrlCrlj mouse at 10 mg/kg, po by LC-MS/MS analysis; assay type: ADME, organism-based; settings: in vivo; method in brief: as §3
[7] = Volume of distribution at steady state in C57BL/6NCrlCrlj mouse at 1 mg/kg, iv by LC-MS/MS analysis; assay type: ADME, organism-based; settings: in vivo, read-out: Vdss; method in brief: as §1
[8] = Cmax in C57BL/6NCrlCrlj mouse at 10 mg/kg, po by LC-MS/MS analysis; assay type: ADME, organism-based; set-up: dose 10 mg/kg, route oral; settings: in vivo; method in brief: as §3
[9] = Oral bioavailability in C57BL/6NCrlCrlj mouse at 10 mg/kg by LC-MS/MS analysis; assay type: ADME, organism-based; settings: in vivo
Method in brief: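 Oral dose of 10 mg/kg in 10% Cremophor EL, 5% DMSO in saline; intravenous reference of 1 mg/kg in 10% DMSO in water; male C57BL/6NCrlCrlj mice. Tail-vein plasma was quantified by LC-MS/MS. F% = (mean AUC0–inf po/dose po)/(mean AUC0–inf iv/dose iv) × 100.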

Mus musculus [10] = test: Sleep promoting activity in C57BL/6NCrlCrlj mouse assessed as reduction in wakefulness time at 10 mg/kg, po administered immediately prior to beginning of dark cycle measured during first 3 hrs after drug administration by electroencephalogram/electromyogram analysis (reference value: 116.7 min); assay type: functional; method in brief: as §2
Cytochrome P450 2C9 = Cytochrome P450 2C9 (Homo sapiens, UniProt P11712); test: Inhibition of CYP2C9 in human liver microsomes using tolbutamide as susbtrate incubated for 30 mins prior to substrate addition for 10 mins by LC-MS/MS analysis; assay type: ADME
Mus musculus [11] = test: Sleep promoting activity in C57BL/6NCrlCrlj mouse assessed as increase in REM sleep at 30 mg/kg, po administered immediately prior to beginning of dark cycle measured during first 3 hrs after drug administration by electroencephalogram/electromyogram analysis (reference value: 0.6 min); assay type: functional; method in brief: as §2
Mus musculus [12] = test: Sleep promoting activity in C57BL/6NCrlCrlj mouse assessed as increase in non-REM sleep at 30 mg/kg, po administered immediately prior to beginning of dark cycle measured during first 3 hrs after drug administration by electroencephalogram/electromyogram analysis (reference value: 62.6 min); assay type: functional; method in brief: as §2
[13] = Plasma concentration in C57BL/6NCrlCrlj mouse at 10 mg/kg, po administered as single dose measured after 1 hr by LC-MS/MS analysis; assay type: ADME, organism-based
Method in brief: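 Male C57BL/6NCrlCrlj mice given a single 10 mg/kg oral dose as a suspension in 0.5% aqueous methylcellulose. At 1 or 3 h, under pentobarbital anesthesia, CSF was taken from the cisterna magna and then blood from the abdominal aorta (spun to plasma). Samples were acetonitrile-precipitated with deuterated internal standard and run by LC-MS/MS. Values are mean with SEM.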

Cytochrome P450 2C19 = Cytochrome P450 2C19 (Homo sapiens, UniProt P33261); test: Inhibition of CYP2C19 in human liver microsomes using S-mephenytoin as susbtrate incubated for 30 mins prior to substrate addition for 10 mins by LC-MS/MS analysis; assay type: ADME
Mus musculus [14] = test: Sleep promoting activity in C57BL/6NCrlCrlj mouse assessed as reduction in wakefulness time at 30 mg/kg, po administered immediately prior to beginning of dark cycle measured during first 3 hrs after drug administration by electroencephalogram/electromyogram analysis (reference value: 116.7 min); assay type: functional; method in brief: as §2
Cytochrome P450 2D6 = Cytochrome P450 2D6 (Homo sapiens, UniProt P10635); test: Inhibition of CYP2D6 in human liver microsomes using bufuralol as susbtrate incubated for 30 mins prior to substrate addition for 10 mins by LC-MS/MS analysis; assay type: ADME
Cytochrome P450 2D6, sequence (P10635 whole entry): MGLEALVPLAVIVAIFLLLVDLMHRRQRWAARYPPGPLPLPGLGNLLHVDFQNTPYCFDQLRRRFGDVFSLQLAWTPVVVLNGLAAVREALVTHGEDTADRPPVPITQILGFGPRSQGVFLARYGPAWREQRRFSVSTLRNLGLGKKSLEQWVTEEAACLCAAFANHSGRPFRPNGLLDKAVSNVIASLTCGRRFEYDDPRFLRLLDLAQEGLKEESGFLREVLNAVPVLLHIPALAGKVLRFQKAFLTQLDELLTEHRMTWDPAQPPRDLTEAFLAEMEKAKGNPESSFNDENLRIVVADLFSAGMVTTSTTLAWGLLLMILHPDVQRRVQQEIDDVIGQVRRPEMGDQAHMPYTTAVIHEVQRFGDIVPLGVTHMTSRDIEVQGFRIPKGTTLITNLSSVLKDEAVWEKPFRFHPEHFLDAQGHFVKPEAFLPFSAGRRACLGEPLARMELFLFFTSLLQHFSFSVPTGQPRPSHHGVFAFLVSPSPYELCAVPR

Cytochrome P450 2C9, sequence (P11712 whole entry): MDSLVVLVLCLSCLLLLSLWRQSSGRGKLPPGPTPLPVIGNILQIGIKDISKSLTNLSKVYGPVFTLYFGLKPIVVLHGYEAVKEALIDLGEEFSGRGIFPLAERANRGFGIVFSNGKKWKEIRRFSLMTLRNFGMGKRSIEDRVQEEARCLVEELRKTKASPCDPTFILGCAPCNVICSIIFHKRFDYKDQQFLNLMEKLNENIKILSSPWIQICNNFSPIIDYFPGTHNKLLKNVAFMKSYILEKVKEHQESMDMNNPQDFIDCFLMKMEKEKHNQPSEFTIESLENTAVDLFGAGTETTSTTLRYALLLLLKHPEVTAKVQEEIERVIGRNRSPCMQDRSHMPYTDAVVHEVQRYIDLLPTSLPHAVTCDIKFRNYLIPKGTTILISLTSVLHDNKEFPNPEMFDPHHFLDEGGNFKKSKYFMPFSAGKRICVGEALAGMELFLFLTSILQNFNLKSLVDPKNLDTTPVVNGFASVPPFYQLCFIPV
Cytochrome P450 2C19, sequence (P33261 whole entry): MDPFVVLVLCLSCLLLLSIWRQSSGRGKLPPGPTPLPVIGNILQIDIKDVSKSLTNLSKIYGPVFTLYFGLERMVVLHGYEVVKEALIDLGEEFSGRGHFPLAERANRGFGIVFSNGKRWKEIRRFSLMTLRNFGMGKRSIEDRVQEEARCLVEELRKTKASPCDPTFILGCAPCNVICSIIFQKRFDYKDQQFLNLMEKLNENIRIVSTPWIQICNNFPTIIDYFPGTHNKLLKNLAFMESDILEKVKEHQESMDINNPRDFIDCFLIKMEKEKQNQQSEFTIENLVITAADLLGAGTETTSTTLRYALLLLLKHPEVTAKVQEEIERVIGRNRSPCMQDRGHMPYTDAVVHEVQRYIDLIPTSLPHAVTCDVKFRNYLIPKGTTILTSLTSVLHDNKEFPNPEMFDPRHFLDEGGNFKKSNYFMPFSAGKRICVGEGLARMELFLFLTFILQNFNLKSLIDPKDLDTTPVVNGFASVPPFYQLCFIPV

SMILES: Cc1ncc(OC[C@@]2(c3cccc(F)c3)C[C@H]2C(=O)Nc2ccc(F)cn2)c(C)n1 [LEMBOREXANT]
- clearance [1]: 17.7 mL/min/kg
- Time (Mus musculus [2]): 99.3 min
- AUC(0-inf) [3]: 1030 ng·h/mL
- bioavailability [4]: 13.4%
- Tmax [5]: 0.25 h
- activity at 10 min, 10 µM (CYP3A): 76%
- half-life [6]: 2.2 h
- Vd [7]: 2.71 L/kg
- Cmax [8]: 488 ng/mL
- bioavailability [9]: 18.5%
- Time (Mus musculus [10]): 77.1 min
- IC50 (Cytochrome P450 2C9): > 20 µM
- Time (Mus musculus [11]): 9.3 min
- Time (Mus musculus [12]): 95.5 min
- concentration at 1 h [13]: 633 nM
- IC50 (Cytochrome P450 2C19): > 20 µM
- Time (Mus musculus [14]): 75.3 min
- IC50 (Cytochrome P450 2D6): > 20 µM
